Results published in the array DNA melting data of Ke et al. (doi:10.1101/2024.01.08.574731).

What was measured:
[1] = melting temperature; fluorescence melt of hairpins on a sequencing array, two-state fit, raised by 9.35 °C to match UV melts; settings: sodium 0.088 M
Procedure, shortened: (§1)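 To match UV melts, fitted temperatures were raised by 9.35 °C. These fits were bootstrapped two-state models that gave melting temperature and folding enthalpy, combined by inverse variance over four replicates. The input was normalised Cy3 fluorescence of library hairpins with annealed Cy3 and quencher oligos on a sequenced MiSeq flow cell, imaged in 50 mM Na-HEPES pH 8.0, 25 mM NaCl in 2.5 °C steps up to 60 °C.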

[2] = folding enthalpy; higher = less favourable; fluorescence melt of hairpins on a sequencing array, two-state fit; settings: sodium 0.088 M
Procedure, shortened: as §1

Sequence | Tm [1] | folding enthalpy [2]
CGTGAACGGAAACGTACG (((..(((....)))))) | 35.3 °C | -21.1 kcal/mol
CGTGACGGAAACGTAACG (((.(((....))).))) | 50.3 °C | -37.4 kcal/mol
CGTGACGGAAACGTGACG (((.(((....))).))) | 48.9 °C | -26.2 kcal/mol
CGTGATCGGAAACGAACG (((..(((....)))))) | 28.6 °C | -8.71 kcal/mol
CGTGCCCGGAAACGGACG (((..(((....)))))) | 32.9 °C | -14.8 kcal/mol
CGTGCGGAAACGCGAACG ((((((....)))..))) | 47.6 °C | -23.3 kcal/mol
CGTGCGGAAACGCTAACG ((((((....)))..))) | 43.5 °C | -20 kcal/mol
CGTGGCGGAAACGCAACG (((.(((....))).))) | 56.8 °C | -38.7 kcal/mol
CGTGTCGGAAACGAGACG (((.(((....))).))) | 51.7 °C | -36 kcal/mol
CGTTACGGAAACGTTACG (((.(((....))).))) | 48 °C | -26.9 kcal/mol
CGTTCGGAAACGAAACG ((((((....))).))) | 45.8 °C | -27.8 kcal/mol
CGTTCGGAAACGACGACG ((((((....)))..))) | 37.5 °C | -15.9 kcal/mol
CGTTCGGAAACGAGACG ((((((....))).))) | 39 °C | -24.1 kcal/mol
CGTTCGGAAACGAGTACG ((((((....)))..))) | 35.9 °C | -18.8 kcal/mol
CGTTGCGGAAACGCACG (((.(((....)))))) | 52.8 °C | -21.4 kcal/mol
CGTTGGAAACAACG (((((....))))) | 52.9 °C | -30.3 kcal/mol
CTAAGGAAACTTAG (((((....))))) | 29.8 °C | -10.7 kcal/mol
CTAATGAAAATTAG (((((....))))) | 26 °C | -7.43 kcal/mol
CTACTGAAAAGTAG (((((....))))) | 44.3 °C | -13.5 kcal/mol
CTAGTGAAAACTAG (((((....))))) | 42.4 °C | -15 kcal/mol
CTCACGAAAGTGAG (((((....))))) | 61 °C | -22.2 kcal/mol
CTCCGGAAACGGAG (((((....))))) | 55.1 °C | -24 kcal/mol
CTGAGGAAACTCAG (((((....))))) | 47.1 °C | -20.1 kcal/mol

Sequence | Tm [1] | folding enthalpy [2]
CTTATGAAAATAAG (((((....))))) | 25.1 °C | -11.4 kcal/mol
CTTCCGAAAGGAAG (((((....))))) | 55.8 °C | -21.3 kcal/mol
CTTGAGAAATCAAG (((((....))))) | 35.6 °C | -11.1 kcal/mol
GAAAAAGGAAACTTTTTC (((((((....))))))) | 46 °C | -39.7 kcal/mol
GAAAACACGAAAGTGTTC (((..(((....)))))) | 35.9 °C | -11.9 kcal/mol
GAAAACGAAAGTTGATTC ((((((....)))..))) | 33.6 °C | -17.8 kcal/mol
GAAAACGCGAAAGCGTTC (((..(((....)))))) | 41.1 °C | -8.84 kcal/mol
GAAAACGGAAACGTTCTC ((.((((....)))).)) | 30.4 °C | -12.7 kcal/mol
GAAAAGGGAAACTTTTTC (((((.(....).))))) | 29.6 °C | -11.5 kcal/mol
GAAAATCCGAAAGGATTC (((..(((....)))))) | 33.4 °C | -11.8 kcal/mol
GAAAATGGAAACATTTTC (((((((....))))))) | 51 °C | -44.6 kcal/mol
GAAACCCGAAAGGGCTTC (((.(((....))).))) | 46.4 °C | -24.9 kcal/mol
GAAACCCGAAAGGGGTTC (((.(((....))).))) | 59.2 °C | -29 kcal/mol
GAAACCGAAAGGTATTC ((((((....))).))) | 31.6 °C | -14.1 kcal/mol
GAAACCGAAAGGTCTTC ((((((....))).))) | 40.4 °C | -19.4 kcal/mol
GAAACCGAAAGGTGTTC ((((((....))).))) | 36.5 °C | -13 kcal/mol
GAAACCGGAAACGGTCTC ((.((((....)))).)) | 35.5 °C | -14.2 kcal/mol
GAAACGCGAAAGCGCTTC (((.(((....))).))) | 51.5 °C | -18.7 kcal/mol
GAAACGCGAAAGCGGTTC (((.(((....))).))) | 66.3 °C | -27.2 kcal/mol
GAAACGGAAACGTTTC ((((((....)))))) | 55.3 °C | -39.8 kcal/mol
GAAACGGGAAACCGCTTC (((.(((....))).))) | 40.4 °C | -24.2 kcal/mol
GAAACGGGAAACCGTCTC ((.((((....)))).)) | 32.9 °C | -13.5 kcal/mol
GAAACTGGAAACAGCTTC (((.(((....))).))) | 32.5 °C | -31.1 kcal/mol

Sequence | Tm [1] | folding enthalpy [2]
GAAACTGGAAACAGTTTC (((((((....))))))) | 56.9 °C | -51.5 kcal/mol
GAAAGCACGAAAGTGTTC (((..(((....)))))) | 24 °C | -9.28 kcal/mol
GAAAGCGAAAGCTACTTC ((((((....)))..))) | 35.9 °C | -14.6 kcal/mol
GAAAGCGAAAGCTCATTC ((((((....)))..))) | 23.9 °C | -8.68 kcal/mol
GAAAGCGAAAGCTGTTC ((((((....))).))) | 34.1 °C | -10.8 kcal/mol
GAAAGCGAAAGCTTTC ((((((....)))))) | 64.7 °C | -34.9 kcal/mol
GAAAGCGGAAACACTTTC (((((.(....).))))) | 36.2 °C | -29.8 kcal/mol
GAAAGGCGAAAGCCCTTC (((.(((....))).))) | 38.8 °C | -13 kcal/mol
GAAAGGGGAAACCCCTTC (((.(((....))).))) | 39.9 °C | -14.8 kcal/mol
GAAAGGGGAAACCCTTCC (.(((((....))))).) | 32.1 °C | -19.7 kcal/mol
GAAAGTGGAAACACTCTC ((.((((....)))).)) | 26.6 °C | -19.4 kcal/mol
GAAATAGGAAACTATTTC (((((((....))))))) | 46.4 °C | -44.1 kcal/mol
GAAATCGAAAGATTTC ((((((....)))))) | 55.9 °C | -32.5 kcal/mol
GAAATCGGAAACGATTCC (.(((((....))))).) | 37.1 °C | -16.6 kcal/mol
GAAATGCGAAAGCAATTC (((.(((....))).))) | 45.3 °C | -20 kcal/mol
GAAATTGAAAAATTTC ((((((....)))))) | 40.3 °C | -23.6 kcal/mol
GAAATTGGAAACAATTCC (.(((((....))))).) | 30.5 °C | -22.9 kcal/mol
GAACAAGGAAACTTGTTC (((((((....))))))) | 53 °C | -44.9 kcal/mol
GAACACGAAAGTGATTTC ((((((....)))..))) | 26.9 °C | -12.3 kcal/mol
GAACACGAAAGTGCTTTC ((((((....)))..))) | 27.8 °C | -13 kcal/mol
GAACACGAAAGTGGTTC ((((((....))).))) | 47.1 °C | -18.6 kcal/mol
GAACAGCCGAAAGGCTTC (((..(((....)))))) | 24.5 °C | -5.48 kcal/mol
GAACAGGGAAACCTGTCC (.(((((....))))).) | 35.1 °C | -16.1 kcal/mol

Sequence | Tm [1] | folding enthalpy [2]
GAACAGGGAAACTTGTTC (((((.(....).))))) | 37.1 °C | -27.2 kcal/mol
GAACCACGAAAGTGTTTC (((.(((....))).))) | 37.2 °C | -27.6 kcal/mol
GAACCAGGAAACTGATTC (((.(((....))).))) | 32.3 °C | -20.5 kcal/mol
GAACCAGGAAACTGGTCC (.(((((....))))).) | 39.5 °C | -12.6 kcal/mol
GAACCCCGAAAGGGTTTC (((.(((....))).))) | 47.8 °C | -16.2 kcal/mol
GAACCCGAAAGGGAATTC ((((((....)))..))) | 31.4 °C | -12.1 kcal/mol
GAACCCGAAAGGGCCTTC ((((((....)))..))) | 34.6 °C | -14.2 kcal/mol
GAACCCGAAAGGGGGTTC ((((((....)))..))) | 56 °C | -25.3 kcal/mol
GAACCCGAAAGGGGTTC ((((((....))).))) | 61.1 °C | -26 kcal/mol
GAACCCGAAAGGGTATTC ((((((....)))..))) | 33.2 °C | -9.47 kcal/mol
GAACCCGGAAACGGGTCC (.(((((....))))).) | 45.4 °C | -11.2 kcal/mol
GAACCGGGAAACCGATTC (((.(((....))).))) | 39.2 °C | -26.4 kcal/mol
GAACCGGGAAACCGGCTC ((.((((....)))).)) | 46 °C | -15.7 kcal/mol
GAACCGGGAAACCGGTCC (.(((((....))))).) | 41.2 °C | -11.6 kcal/mol
GAACCTGGAAACGGGTTC (((((.(....).))))) | 50.7 °C | -39.3 kcal/mol
GAACGAGAAATCGTTC ((((((....)))))) | 54.5 °C | -31.3 kcal/mol
GAACGAGCGAAAGCTTTC (((..(((....)))))) | 23.9 °C | -8.11 kcal/mol
GAACGAGGAAACCCGTTC (((((.(....).))))) | 45.9 °C | -33.5 kcal/mol
GAACGAGGAAACTTGTTC ((((.((....)).)))) | 43.2 °C | -28.7 kcal/mol
GAACGCACGAAAGTGTTC (((..(((....)))))) | 34.1 °C | -12.8 kcal/mol
GAACGCGAAAGCGAGTTC ((((((....)))..))) | 43.1 °C | -14.8 kcal/mol
GAACGCGAAAGCGATTC ((((((....))).))) | 45.7 °C | -14.1 kcal/mol
GAACGCGAAAGCGATTTC ((((((....)))..))) | 32.3 °C | -9.14 kcal/mol
